Most compounds without a hit are left out; they make up all but 2.1% or so of the library.
GSTO1 counter: inhibitors of recombinant GSTO1, primary screen, counter-screen for RBBP9 inhibitor project, biochemical, fluorescence polarization; inhibition, % at 5.96 µM; AID 1974, 2009; actives 1.1% (n = 300,000); Glutathione S-transferase omega-1 (Homo sapiens), P78417; activity-based probe fluorescence polarization;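 active means inhibition above the campaign mean inhibition plus 3 SD, cut at about 35% in these data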;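 further: 0% = GSTO1-1 with DMSO and 100% = wells lacking GSTO1-1 enzyme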
Apaf1 inhib: inhibitors of human Apaf-1 apoptosome, primary screen, biochemical, DEVD-Rh110 fluorescence, uHTS. actives 0.71% (n = 330,000). AID 489030, 2010. inhibition, % at 20 µM. reconstituted apoptosome caspase-3 activity; active means inhibition of at least 40% at 20 µM;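 further: plate controls were DMSO wells for no effect and DEVD-CHO caspase inhibitor wells for full effect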
Target sequence (O14727 whole entry, looked up): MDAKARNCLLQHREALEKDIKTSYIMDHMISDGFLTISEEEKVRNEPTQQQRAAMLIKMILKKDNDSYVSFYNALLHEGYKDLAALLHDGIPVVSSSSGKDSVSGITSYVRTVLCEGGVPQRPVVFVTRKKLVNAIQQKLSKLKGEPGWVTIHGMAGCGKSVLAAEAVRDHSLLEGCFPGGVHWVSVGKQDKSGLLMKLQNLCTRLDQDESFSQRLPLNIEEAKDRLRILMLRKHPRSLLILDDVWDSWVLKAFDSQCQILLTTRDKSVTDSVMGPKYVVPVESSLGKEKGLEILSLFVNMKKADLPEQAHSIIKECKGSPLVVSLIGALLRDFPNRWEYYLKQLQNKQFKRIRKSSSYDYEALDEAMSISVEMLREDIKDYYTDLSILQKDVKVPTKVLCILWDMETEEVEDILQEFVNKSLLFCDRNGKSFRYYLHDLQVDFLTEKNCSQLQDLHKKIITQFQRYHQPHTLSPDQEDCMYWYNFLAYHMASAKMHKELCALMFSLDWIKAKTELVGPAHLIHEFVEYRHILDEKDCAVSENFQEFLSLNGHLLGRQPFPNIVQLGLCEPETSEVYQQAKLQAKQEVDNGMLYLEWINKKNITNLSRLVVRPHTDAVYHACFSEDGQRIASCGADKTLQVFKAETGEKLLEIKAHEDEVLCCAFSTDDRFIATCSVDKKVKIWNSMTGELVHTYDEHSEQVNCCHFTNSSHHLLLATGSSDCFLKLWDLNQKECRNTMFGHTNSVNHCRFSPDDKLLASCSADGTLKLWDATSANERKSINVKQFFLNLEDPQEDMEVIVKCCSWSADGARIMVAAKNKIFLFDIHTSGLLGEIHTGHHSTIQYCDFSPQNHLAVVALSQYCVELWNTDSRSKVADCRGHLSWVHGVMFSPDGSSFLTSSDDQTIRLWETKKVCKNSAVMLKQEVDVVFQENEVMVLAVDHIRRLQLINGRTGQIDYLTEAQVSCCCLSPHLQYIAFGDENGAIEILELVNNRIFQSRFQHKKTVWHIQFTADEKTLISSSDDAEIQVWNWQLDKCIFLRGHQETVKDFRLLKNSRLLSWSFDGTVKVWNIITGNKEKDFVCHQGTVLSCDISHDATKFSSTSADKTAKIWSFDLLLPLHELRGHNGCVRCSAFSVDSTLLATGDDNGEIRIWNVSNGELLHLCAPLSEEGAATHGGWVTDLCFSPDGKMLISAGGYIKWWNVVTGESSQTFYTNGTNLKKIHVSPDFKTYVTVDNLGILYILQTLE
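Material: reconstituted apoptosome with Apaf-1, cytochrome c, caspase-9, procaspase-3, dATP. Technique: Rh110 fluorescence intensity. Buffer or medium: pH 7.5 Hepes buffer with CHAPS, BSA, DTT. Times: 30 min plus 50 min, RT.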
TDP2 inh: human TDP2 enzyme inhibitors, primary screen, biochemical, epi absorbance, recombinant enzyme; T5PNP hydrolysis, p-nitrophenol absorbance 415 nm; Tyrosyl-DNA phosphodiesterase 2 (Homo sapiens), O95551; inhibition, % at 12.8 µM; actives 0.34% (n = 370,000);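 active means inhibition above the mean of all tested compounds plus 3 SD, set per campaign, cut at about 25% in these data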;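 further: 0% = DMSO with enzyme and 100% = buffer with substrate but no TDP2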
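Material: recombinant human TDP2; quantity: TDP2 enzyme at 120 nM final; medium: Tris-HCl pH 7.5 with MgCl2; compound: single concentration, 12.8 µM nominal, with 1% DMSO; incubation: 2 h enzyme incubation at 37 °C; signal: epi absorbance; measure: percent inhibition; benchmarks: high control without enzyme, low control DMSO plus TDP2; repeats: singlicate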
PP5 primary: PP5 phosphatase inhibitors, primary screen, biochemical, fluorescence | inhibition, % at 6.7 µM | purified PP5c, OMFP substrate fluorescence | AID 1987, 2009 | actives 0.18% (n = 320,000) | Serine/threonine-protein phosphatase 5 (Homo sapiens), P53041;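 active means inhibition above the campaign's mean inhibition across all tested compounds plus 3 SD, cut at about 9.5% in these data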;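 further: 0% = DMSO only and 100% = 100 µM cantharidin control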
PP1 counter: PP1-alpha phosphatase inhibitors, primary screen, counter-screen for PP5 inhibitor project, biochemical, fluorescence, OMFP substrate, single point; purified PP1alpha; AID 2235, 2010; actives 0.9% (n = 320,000); inhibition, % at 6.7 µM;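 active means inhibition above the mean inhibition of all tested compounds plus 3 SD, computed separately for each screening campaign, cut at about 15% in these data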
GSTO1 inh conf: GSTO1 inhibitor hit confirmation, counter-screen for RBBP9 inhibitor project, biochemical, fluorescence polarization, triplicate; recombinant GSTO1, probe fluorescence polarization; AID 2176, 2009; inhibition, % at 5.96 µM; actives 54% (n = 2,400); shares compounds with GSTO1 counter;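 active means inhibition above the primary screen's cutoff, its mean inhibition plus 3 SD, cut at about 35% in these data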;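 further: loss of polarization as inhibitors block binding of rhodamine sulfonate ester activity probe; 0% = GSTO1 with DMSO and 100% = wells lacking GSTO1 enzyme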
GSTO1 ABPP inh: inhibitors of purified human GSTO1, late-stage follow-up, biochemical, gel ABPP, SE-Rh probe, percent inhibition; shares compounds with GSTO1 counter; recombinant GSTO1, gel ABPP SE-Rh probe fluorescence; inhibition, % at 1 µM; actives 30% (n = 130); AID 463110, 2010;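 active means inhibition of the enzyme GSTO1 above about 75%, limit read from the data; inactive means inhibition below that limit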
An asterisk follows results filed as active; nt = no result given.

SMILES	GSTO1 counter	Apaf1 inhib	TDP2 inh	PP5 primary	PP1 counter	GSTO1 inh conf	others
C[C@@H]1COc2cc(N3CCCC3)ccc2S(=O)(=O)N1C	nt	nt	-9	nt	nt	nt
COc1ccccc1NS(=O)(=O)c1ccc2nc(CCl)[nH]c2c1	85*	1	-9	3	2	91*	GSTO1 ABPP inh=68
Cn1c(=O)cc2c3c(c(N4CCCCC4)ccc31)C(=O)c1ccccc1-2	39*	7	17	-2	1	24
COc1ccc(N2CCN(c3ncnc4c3cnn4-c3ccc(C)cc3C)CC2)cc1	-3	7	2	1	2	nt
O=C(CSc1nnc2ccccn12)c1ccc(Cl)cc1	36*	2	-5	-1	0	nt
Cc1[nH]n(-c2ccccc2)c(=O)c1N=Nc1ccccc1C(=O)O	41*	13	1	3	-2	11
CC(C)NC(=O)Cn1c(-c2cncs2)nc2ccccc21	nt	nt	1	nt	nt	nt
N#C/C(=C(/O)CCl)c1nc2ccccc2[nH]1	84*	-9	11	-1	-2	94*
COc1ccc2c(c1)c1nc3n(c(=O)c1n2CC(=O)Nc1cc(C)[nH]n1)CCS3	92*	-14	13	1	8	4
CCCOC(=O)CSC1=C(C#N)C(c2ccccc2OCC)C(C#N)C(=O)N1 (centres undefined)	71*	5	-3	4	2	0
C=CCCC1CN(Cc2ccc(OC)cc2)S(=O)(=O)c2c(NCc3cc(OC)c(OC)c(OC)c3)cccc2O1 (centres undefined)	nt	nt	8	nt	nt	nt
O=C1CC(N(O)c2ccccc2)C(=O)N1c1ccc(Cl)c(Cl)c1 (centres undefined)	63*	14	14	4	2	5
CCOc1ccc(C=NNC(=O)c2cc(-c3ccc(Cl)cc3)n[nH]2)cc1	nt	nt	12	nt	nt	nt
Cc1ccc(S(=O)(=O)N(C(=O)c2ccncc2)c2ccc(OC(=O)c3ccncc3)c3ccccc23)cc1	43*	2	11	2	2	3
CC(C(=O)OCC(=O)Nc1cccc(S(=O)(=O)N2CCOCC2)c1)N1C(=O)c2ccccc2C1=O (centres undefined)	39*	2	1	2	0	24
Cc1cccc(-c2cccc3c4c([nH]c23)[C@@H]2C[C@H](N(C)C(=O)c3ccco3)[C@H]([C@H](C)O)C(=O)N2CC4)c1	nt	nt	-1	nt	nt	nt
O=C(Nc1nc(-c2ccccc2)cs1)Nc1ccc(F)cc1F	-7	0	13	0	7	nt
CC(=O)n1cc(N(C(=O)CCl)c2ccc(Cl)cc2)c2ccccc21	82*	13	nt	0	4	84*	GSTO1 ABPP inh=82*
Cc1ccc(S(=O)(=O)Nc2cccc(-c3ccc(N4CCCCCC4)nn3)c2)cc1C	-25	19	5	4	17*	nt
Cc1ccc2nc(-c3ccc(O)c(O)c3)cn2c1	58*	3	3	-2	-1	11
CCCC[C@H]1C2CC(OC(=O)Nc3ccccc3C)C(C2)[C@H]2CCCCN21 (some centres undefined)	nt	nt	7	nt	nt	nt
CN(C)c1oc(-c2ccco2)nc1C#N	3	3	0	-2	-1	nt
CCCOc1ccc(/C(O)=C2/C(=O)C(=O)N(c3cc(C)on3)C2c2ccc(C(=O)OC)cc2)cc1 (centres undefined)	-9	8	-10	0	6	nt
CSc1ccc(/C=N/Nc2nc(C)cc(=O)[nH]2)cc1	-9	20	-1	3	1	nt
O=C(CCl)Nc1cc(S(=O)(=O)N2CCCCCC2)ccc1Cl	96*	5	-1	1	-1	96*
SMILES	GSTO1 counter	Apaf1 inhib	TDP2 inh	PP5 primary	PP1 counter	GSTO1 inh conf	others
C#CCn1c(=NC(=O)c2ccc(S(=O)(=O)N3CCCc4ccccc43)cc2)sc2cc(S(N)(=O)=O)ccc21	-18	-3	2	0	16*	nt
COc1ccc(C(=O)OCC(=O)c2ccc(CNC(C)=O)s2)cc1	nt	13	-5	3	-1	nt
CC(C)[C@H](NC(=O)c1ccc(Cl)cc1Cl)C(=O)N1CCC[C@H]1C(=O)NCCc1ccccc1Cl	nt	nt	-2	nt	nt	nt
CCCC1CCC2(CCCN2CCOC(=S)Nc2ccccc2OC)CC1 (centres undefined)	nt	nt	-10	nt	nt	nt
C=CCn1c(=O)c2ccccc2n2c(SCC(=O)N(C)C)nnc12	nt	-1	-10	nt	nt	nt
CSc1ccc(C(c2c(C)[nH][nH]c2=O)c2c(C)[nH][nH]c2=O)cc1	39*	22	19	-4	0	0
CC(C)C[C@H](NC1(C(=O)NC2CCCCC2)CCOCC1)C(=O)NCC(c1ccccc1)c1ccccc1	nt	nt	3	nt	nt	nt
CC(=O)Nc1ccc(C(=O)Nc2nc(-c3ccccn3)cs2)cc1	-6	6	2	-5	4	nt
CCN=C1NC(c2cccc(F)c2)C(C(=O)OC)=C(C)N1Cc1ccccc1C(F)(F)F (centres undefined)	nt	nt	4	nt	nt	nt
COc1ccccc1CNc1ccc(N2CCCCC2)cc1	51*	-14	nt	-1	10	7
COc1ccc(CC(/C=C/c2ccc(F)cc2)c2ccccc2)cc1 (centres undefined)	nt	nt	3	nt	nt	nt
CCCCCN1CCCCC(NC(=O)c2ccccc2C)C1=O (centres undefined)	nt	nt	-2	nt	nt	nt
CCN(CC)C(=O)C1c2ccccc2Oc2ccccc21	44*	-3	-10	-5	-6	9
Cc1ccc(S(=O)(=O)N(C(=O)c2ccncc2)c2ccc(OC(=O)c3ccncc3)c3ccccc23)c(C)c1	55*	18	nt	4	1	9
O=C(Nc1cc(S(=O)(=O)N2CCCCC2)ccc1O)c1ccccc1NS(=O)(=O)c1ccc(F)c(F)c1	-63	23	-6	-6	16*	nt
Cn1ccnc1C(O)c1ccccc1 (centres undefined)	3	-4	-1	-3	-3	nt
COc1ccc(CN2CCC[C@]3(N[C@H](c4ccccc4)[C@@H]4C(=O)N(Cc5ccccc5)C(=O)[C@@H]43)C2=O)cc1	nt	nt	10	nt	nt	nt
CN(CC(=O)Nc1cccc(F)c1)C(=O)c1cc(-c2ccco2)nc2ccccc12	22	14	9	4	-1	nt
CCCN1CCCCC(NC(=O)c2ccccc2OC)C1=O (centres undefined)	nt	nt	4	nt	nt	nt
ClCc1cc2ccccc2nc1Cl	43*	-9	1	0	2	95*	GSTO1 ABPP inh=40
